Laboratory results as given in ChEMBL document CHEMBL2046356, “Synthesis and evaluation of a set of para-substituted 4-phenylpiperidines and 4-phenylpiperazines as monoamine oxidase (MAO) inhibitors” (J Med Chem, 2012).
pKi: −log10 of the molar value. Calls of active or inactive are those of the source. The rule behind the calls is not given here.

Target: T1, Amine oxidase [flavin-containing] B (Rattus norvegicus, UniProt P19643)
T1 sequence (P19643 whole entry): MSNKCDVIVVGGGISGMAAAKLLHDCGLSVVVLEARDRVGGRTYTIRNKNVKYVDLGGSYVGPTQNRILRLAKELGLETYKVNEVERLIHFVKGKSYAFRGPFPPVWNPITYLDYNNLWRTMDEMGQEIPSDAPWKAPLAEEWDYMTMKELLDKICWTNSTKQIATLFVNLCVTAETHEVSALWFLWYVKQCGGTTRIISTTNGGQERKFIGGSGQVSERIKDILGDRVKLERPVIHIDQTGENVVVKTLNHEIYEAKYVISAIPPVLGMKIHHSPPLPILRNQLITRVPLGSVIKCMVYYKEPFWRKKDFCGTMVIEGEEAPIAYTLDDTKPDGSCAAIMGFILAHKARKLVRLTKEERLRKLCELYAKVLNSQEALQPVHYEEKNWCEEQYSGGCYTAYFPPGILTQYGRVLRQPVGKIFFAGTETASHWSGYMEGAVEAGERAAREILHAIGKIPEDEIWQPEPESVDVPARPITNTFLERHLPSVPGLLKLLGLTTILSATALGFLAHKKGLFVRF
Assay: Displacement of [3H]-Ro 16-6491 from MAO-B receptor in rat cerebral cortex
Format: tissue-based

SMILES | pKi
CCCN1CCC(c2ccc(N3CCOCC3)cc2)CC1 | 4.89
CCCN1CCC(c2ccc(Cl)cc2)CC1 | 4.42
CCCN1CCN(c2ccc(OS(=O)(=O)C(F)(F)F)cc2)CC1 | 7.48
CCCN1CCC(c2ccc(C#N)cc2)CC1 | 3.23
CCCCOc1ccc(C2CCN(CCC)CC2)cc1 | 5.80
O=C(NCCN1CCOCC1)c1ccc(Cl)cc1 [MOCLOBEMIDE] | < 4.00
CCCN1CCC(c2ccc(OC)cc2)CC1 | 3.66
CCCN1CCC(c2ccc(S(C)(=O)=O)cc2)CC1 | 3.23
CCCN1CCN(c2ccc(OC)cc2)CC1 | 3.23
CCCN1CCC(c2ccc(C(F)(F)F)cc2)CC1 | 4.89

System: Rattus norvegicus
Assay: Decrease in DOPAC level in Sprague-Dawley rat striatum at 5.3 umol/kg, sc measured after 1 hr compound administration
Format: functional
Design: scale not given: the % may be the effect or the level left
Procedure, shortened: (§1)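 Compounds were given to freely moving rats. Brain tissue was taken post-mortem, and striatal levels of each monoamine and its metabolites were quantified.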

SMILES | Activity [%]
C#CCN(C)[C@H](C)Cc1ccccc1 [SELEGILINE] | 83

System: Rattus norvegicus
Assay: Increase in 3-MT level in Sprague-Dawley rat striatum at 53 umol/kg, sc measured after 1 hr compound administration
Format: functional
Procedure, shortened: as §1

SMILES | Activity [%]
C#CCN(C)[C@H](C)Cc1ccccc1 [SELEGILINE] | 145

System: Rattus norvegicus
Assay: Increase in 3-MT level in Sprague-Dawley rat brain at 50 umol/kg, sc measured by microdialysis
Format: functional, organism-based

SMILES | Activity
CCCCOc1ccc(C2CCN(CCC)CC2)cc1 | Active

System: Rattus norvegicus
Assay: Decrease in homovanillic acid level in Sprague-Dawley rat brain at 50 umol/kg, sc measured by microdialysis
Format: functional, organism-based

SMILES | Activity
CCCCOc1ccc(C2CCN(CCC)CC2)cc1 | Active

System: Rattus norvegicus
Assay: Decrease in DOPAC level in Sprague-Dawley rat brain at 50 umol/kg, sc measured by microdialysis
Format: functional, organism-based

SMILES | Activity
CCCCOc1ccc(C2CCN(CCC)CC2)cc1 | Active

System: Rattus norvegicus
Assay: Decrease in DOPAC level in Sprague-Dawley rat striatum at 100 umol/kg, sc measured after 1 hr compound administration
Format: functional
Design: scale not given: the % may be the effect or the level left
Procedure, shortened: as §1

SMILES | Activity [%]
CCCN1CCC(c2ccc(N3CCOCC3)cc2)CC1 | 38
CCCN1CCC(c2ccc(Cl)cc2)CC1 | 68
CCCN1CCN(c2ccc(OS(=O)(=O)C(F)(F)F)cc2)CC1 | 121
CCCN1CCC(c2ccc(C#N)cc2)CC1 | 105
CCCCOc1ccc(C2CCN(CCC)CC2)cc1 | 40
CCCN1CCC(c2ccc(OC)cc2)CC1 | 22
CCCN1CCN(c2ccccc2)CC1 | 180
CCCN1CCC(c2ccccc2)CC1 | 130
CCCN1CCC(c2ccc(S(C)(=O)=O)cc2)CC1 | 100
CCCN1CCN(c2ccc(OC)cc2)CC1 | 71
CCCN1CCC(c2ccc(C(F)(F)F)cc2)CC1 | 86

System: Rattus norvegicus
Assay: Increase in 3-MT level in Sprague-Dawley rat striatum at 100 umol/kg, sc measured after 1 hr compound administration
Format: functional
Procedure, shortened: as §1

SMILES | Activity [%]
CCCN1CCC(c2ccc(N3CCOCC3)cc2)CC1 | 160
CCCN1CCC(c2ccc(Cl)cc2)CC1 | 130
CCCN1CCN(c2ccc(OS(=O)(=O)C(F)(F)F)cc2)CC1 | 120
CCCN1CCC(c2ccc(C#N)cc2)CC1 | 115
CCCCOc1ccc(C2CCN(CCC)CC2)cc1 | 150
CCCN1CCC(c2ccc(OC)cc2)CC1 | 260
CCCN1CCN(c2ccccc2)CC1 | 100
CCCN1CCC(c2ccccc2)CC1 | 100
CCCN1CCC(c2ccc(S(C)(=O)=O)cc2)CC1 | 100
CCCN1CCN(c2ccc(OC)cc2)CC1 | 135
CCCN1CCC(c2ccc(C(F)(F)F)cc2)CC1 | 100

System: Rattus norvegicus
Assay: Decrease in DOPAC level in Sprague-Dawley rat striatum at 37 umol/kg, sc measured after 1 hr compound administration
Format: functional
Design: scale not given: the % may be the effect or the level left
Procedure, shortened: (§2)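 Unrestrained rats were dosed, and post-mortem striatal brain tissue was then analysed. Each monoamine and its metabolites (DOPAC, 3-MT) were quantified in the tissue.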

SMILES | Activity [%]
O=C(NCCN1CCOCC1)c1ccc(Cl)cc1 [MOCLOBEMIDE] | 18

System: Rattus norvegicus
Assay: Increase in 3-MT level in Sprague-Dawley rat striatum at 5.3 umol/kg, sc measured after 1 hr compound administration
Format: functional
Procedure, shortened: as §1

SMILES | Activity [%]
C#CCN(C)[C@H](C)Cc1ccccc1 [SELEGILINE] | 110

System: Rattus norvegicus
Assay: Increase in 3-MT level in Sprague-Dawley rat striatum at 37 umol/kg, sc measured after 1 hr compound administration
Format: functional
Procedure, shortened: as §2

SMILES | Activity [%]
O=C(NCCN1CCOCC1)c1ccc(Cl)cc1 [MOCLOBEMIDE] | 400

System: Rattus norvegicus
Assay: Decrease in DOPAC level in Sprague-Dawley rat striatum at 53 umol/kg, sc measured after 1 hr compound administration
Format: functional
Design: scale not given: the % may be the effect or the level left
Procedure, shortened: as §1

SMILES | Activity [%]
C#CCN(C)[C@H](C)Cc1ccccc1 [SELEGILINE] | 37

Target: T2, Amine oxidase [flavin-containing] A (Rattus norvegicus, UniProt P21396)
T2 sequence (P21396 whole entry): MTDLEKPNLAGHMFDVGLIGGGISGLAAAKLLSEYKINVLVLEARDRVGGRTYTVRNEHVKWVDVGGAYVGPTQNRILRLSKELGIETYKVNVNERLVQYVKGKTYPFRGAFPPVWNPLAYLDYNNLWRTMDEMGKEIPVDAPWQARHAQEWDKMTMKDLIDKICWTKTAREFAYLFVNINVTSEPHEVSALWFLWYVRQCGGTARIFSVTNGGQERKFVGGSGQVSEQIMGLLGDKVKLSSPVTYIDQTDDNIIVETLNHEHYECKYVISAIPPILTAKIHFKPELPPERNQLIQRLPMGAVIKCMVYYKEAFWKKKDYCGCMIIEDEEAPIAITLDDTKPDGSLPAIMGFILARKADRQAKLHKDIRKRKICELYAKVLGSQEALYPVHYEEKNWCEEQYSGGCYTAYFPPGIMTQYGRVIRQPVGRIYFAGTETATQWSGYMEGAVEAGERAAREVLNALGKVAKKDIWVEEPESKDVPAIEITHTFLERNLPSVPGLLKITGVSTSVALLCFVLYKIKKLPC
Assay: Displacement of [3H]-Ro 41-1049 from MAO-A receptor in rat cerebral cortex
Format: tissue-based

SMILES | pKi
CCCN1CCC(c2ccc(N3CCOCC3)cc2)CC1 | 5.92
CCCN1CCC(c2ccc(Cl)cc2)CC1 | 5.82
CCCN1CCN(c2ccc(OS(=O)(=O)C(F)(F)F)cc2)CC1 | 4.77
CCCN1CCC(c2ccc(C#N)cc2)CC1 | 4.03
CCCCOc1ccc(C2CCN(CCC)CC2)cc1 | 6.43
CCCN1CCC(c2ccc(OC)cc2)CC1 | 6.62
CCCN1CCN(c2ccccc2)CC1 | 4.33
CCCN1CCC(c2ccccc2)CC1 | 5.01
CCCN1CCC(c2ccc(S(C)(=O)=O)cc2)CC1 | 3.23
CCCN1CCN(c2ccc(OC)cc2)CC1 | 5.85
CCCN1CCC(c2ccc(C(F)(F)F)cc2)CC1 | 5.16
